# Screening results: PubChem BioAssay, Johns Hopkins Ion Channel Center
# Sampled rows, rich in hits. Any-hit rate of the full collection: about 3.7%.
# KCNK9 inh = blocks the human KCNK9 two-pore domain potassium channel; Q9NPC2; HEK293 KCNK9, FluxOR thallium flux fluorescence; active compounds read low; B-score at 10 µM; 310,000 compounds, 1.2% hits;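 active means ratio B-score over 3 SD below the library mean, with starting fluorescence within 5 SD of its mean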;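 further: negative B-score means less thallium flux so channel inhibition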
# hERG rescue = hERG (human) protection from proarrhythmic block; CHO-hERG, FluxOR thallium flux, dofetilide IC70 present; 310,000 compounds, 0.51% hits; activation (rescue from dofetilide block), less the hit threshold, % at 10 µM; Q12809;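 active means activation above the mean of controls blocked by dofetilide plus 5 SD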;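 further: thallium influx through hERG after potassium depolarization seen as dye fluorescence rise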
# Kir21 inh = Kir2.1 (mouse) channel inhibition; P35561; B-score at 10 µM; HEK293-Kir2.1, FluxOR thallium flux fluorescence; active compounds read low; AID 1672; 310,000 compounds, 0.85% hits;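 active means fluorescence ratio B-score at or below minus 3 SD of library scores, with starting-brightness B-score within 2 SD, cut at about -4.2 in these data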;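 further: channel flux triggered by added potassium and thallium sulfate stimulus; B-score of peak minus minimum fluorescence over baseline after thallium stimulus; more negative B-score means stronger Kir2.1 block with less thallium influx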
# KCNQ1 inh = inhibitors of human KCNQ1 potassium channel; 310,000 compounds, 1.3% hits; B-score at 10 µM; P51787; CHO-K1 KCNQ1, FluxOR thallium flux fluorescence; active compounds read high; AID 2642;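 active means compounds whose thallium flux B-score, printed positive for inhibition, exceeds three library SD while starting fluorescence stays within three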;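 further: channel opened by potassium depolarization with thallium stimulus after 20 min compound exposure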
# KCNQ1 act = potentiators or activators of human KCNQ1 potassium channel | B-score at 10 µM | CHO-K1 KCNQ1, thallium flux FluxOR fluorescence; active compounds read high | 310,000 compounds, 0.35% hits;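 active means fluorescence ratio B-score, a plate-corrected score, at least three library SD, with initial intensity B-score within 5 SD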
#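 Doses: Single concentration per compound, DMSO matched to controls | Test system: KCNQ1-transfected CHO-K1 cells | Timing: 90 min dye loading and 20 min compound exposure, both at room temperature | Measured by: Kinetic FluxOR thallium fluorescence, 10-s 1-Hz baseline, 110-s post-stimulus read | Medium: Assay buffer with matched DMSO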
# KCNK3 block = human KCNK3 channel inhibition, primary screen; 340,000 compounds, 0.84% hits; B-score at 10 µM; O14649; CHO-KCNK3 thallium flux, FluxOR fluorescence; active compounds read low; AID 602410;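 active means B-score under library mean minus 4 SD, starting fluorescence ratio at most library mean plus 5 SD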;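 further: more negative B-score means stronger inhibition of thallium flux through KCNK3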
# Target sequence (O14649 whole entry, looked up): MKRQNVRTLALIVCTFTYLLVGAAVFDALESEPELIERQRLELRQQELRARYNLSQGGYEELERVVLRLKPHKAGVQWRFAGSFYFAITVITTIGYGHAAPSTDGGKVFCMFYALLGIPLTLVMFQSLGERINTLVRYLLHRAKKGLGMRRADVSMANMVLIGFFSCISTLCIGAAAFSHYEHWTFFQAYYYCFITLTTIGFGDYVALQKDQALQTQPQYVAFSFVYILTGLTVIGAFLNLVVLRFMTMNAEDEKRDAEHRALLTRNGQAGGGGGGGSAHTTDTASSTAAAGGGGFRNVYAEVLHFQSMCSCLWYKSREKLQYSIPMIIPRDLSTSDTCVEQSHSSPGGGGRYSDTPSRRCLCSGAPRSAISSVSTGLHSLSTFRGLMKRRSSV
# KCNK9 block conf = confirmation of human KCNK9 potassium channel inhibitors | 4,900 compounds, 43% hits | inhibition, % at 10 µM | HEK293 KCNK9 cells, FluxOR thallium flux fluorescence | shares compounds with KCNK9 inh;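 active means thallium signal inhibited by more than 5 SD of the compound-free buffer control wells, on both duplicate plates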;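 further: 0% = assay buffer control wells without compound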
# Kir21 sel = selectivity of KCNK9 modulators against mouse Kir2.1; shares compounds with KCNK9 inh; Kir2.1 cells, FluxOR thallium flux fluorescence; inhibition, % at 10 µM; 4,900 compounds, 4% hits; AID 492993;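 active means thallium signal drop more than 5 SD beyond the mean of the no-compound control wells, seen in both duplicate plates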;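 further: signal is fluorescence rise after thallium addition divided by baseline fluorescence; plate controls were assay buffer only for no effect and full block by chlorpromazine control for full effect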
# KCNK9 uninduced = second counter-screen for KCNK9 modulators: effect in non-induced cells. shares compounds with KCNK9 inh. non-induced KCNK9-HEK293, FluxOR thallium flux. inhibition, % at 10 µM. 4,900 compounds, 40% hits;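 active means thallium signal drop beyond 5 SD of the untreated control mean, on both duplicate plates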;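 further: plate controls were buffer only IC0 wells for no effect and SID17386958 at its maximal inhibitory level for full effect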
# An asterisk follows results filed as active; i = inactive; x = no result given.
SMILES,KCNK9 inh,hERG rescue,Kir21 inh,KCNQ1 inh,KCNQ1 act,KCNK3 block,KCNK9 block conf,Kir21 sel,KCNK9 uninduced
C/C(=N\N=c1/scc(C)n1Cc1ccco1)c1cccc([N+](=O)[O-])c1,-8.7*,-6,-0.57,i,i,i,i,i,i
COc1ccc(/C=C/c2nc(-c3ccccc3O)n[nH]2)cc1OC,i,2,-1.6,i,i,i,i,i,i
O=S(=O)(c1cccc(S(=O)(=O)N2CCCC2)c1)c1cccc(S(=O)(=O)N2CCCC2)c1,-9.2*,-8,-0.01,i,i,i,54%*,i,i
COc1ccc(-n2c(C)cc(C(=O)CN3C(=O)c4ccccc4C3=O)c2C)cc1,i,-6,0.76,i,i,i,x,x,x
CSc1ccc(/C=C(/NC(=O)c2ccccc2)C(=O)NCCN2CCOCC2)cc1,i,-1,0,i,i,i,x,x,x
Cc1csc(=O)n1CCC(=O)OCC(=O)c1c(N)n(CC(C)C)c(=O)n(C)c1=O,i,-21,2,i,i,i,x,x,x
COC(=O)C(Cc1ccc(OC(=O)c2ccc(C)cc2)cc1)N1Cc2ccccc2C1=O (stereo unspecified),i,-4,0.89,i,i,i,i,i,i
Cc1ccc(S(=O)(=O)Oc2ccc(/C=N/N=C3/NC(=O)C(CC(=O)O)S3)cc2)cc1[N+](=O)[O-] (stereo unspecified),i,-6,0.02,i,i,i,x,x,x
CC1CCN(C(=S)c2cn(Cc3ccc(F)cc3)c3ccccc23)CC1,-11*,-5,0.07,i,i,i,44%*,i,38%*
COc1ccc(-c2cc(-c3ccc(Cl)cc3)c(C#N)c(SCC(=O)O)n2)cc1,i,-8,1.5,i,i,i,x,x,x
CC(C)(C)n1nnnc1C(c1cccc(C#N)c1)N1CCC(Cc2ccccc2)CC1 (stereo unspecified),-18*,-8,-0.56,i,i,-11*,60%*,i,34%*
COc1ccc(Cl)cc1Nc1ncnc2sc(C)c(S(=O)(=O)N3CCC(C)CC3)c12,-9.7*,-11,-1.2,i,i,i,48%*,i,34%*
N#Cc1c(SCc2ccccc2)sc(C(=O)c2ccccc2)c1N,i,-10,-0.4,i,i,i,x,x,x
Cc1occc1C(=O)Nc1cccc(C(F)(F)F)c1,-9.3*,-14,0.03,i,i,i,48%*,i,24%*
O=C(Nc1ccncc1)c1c(F)c(F)c(F)c(F)c1F,-11*,1,1.2,i,i,i,36%*,i,28%*
C=CC(=O)Nc1cccc(Nc2nc(N[C@H]3CC[C@H](N(C)C)CC3)nc3c2ncn3C(C)C)c1,x,x,x,x,x,i,x,x,x
COc1cccc(OC)c1C(=O)Nc1cccc(NC(=O)c2cccs2)c1,-11*,-10,0.04,i,i,i,50%*,i,28%*
